A short description of data set [1]: Cytotoxicity against human KB-3-1 cells at 150 uM after 72 hrs by MTT assay. Format: cell-based. Conditions: read-out: GI.
The next data set deals with Plasmodium falciparum. Description: Antimalarial activity against cycloguanil-resistant Plasmodium falciparum CDC1 assessed as inhibition of ring stage parasitaemia after 48 hrs by Giemsa staining. It is filed as functional, organism-based. Conditions: CDC1, 48 h. In short, it runs like this:
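Sorbitol-synchronized ring-stage culture (0.5% parasitemia, 4% hematocrit type O human RBC) in RPMI 1640 with 10% heat-inactivated type O human serum, HEPES, glutamine, NaHCO3, hypoxanthine, gentamycin; 5% CO2/5% O2/90% N2, 37 °C. Samples from DMSO stock diluted in medium, 1% DMSO final; 48 h. Proliferation counted on Giemsa thin films, 10,000 erythrocytes per film, triplicate. Quinine as control.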

Data set [2] in a line: Cytotoxicity against human KB-3-1 cells after 72 hrs by MTT assay. It is filed as cell-based. Particulars: KB 3-1, 72 h. In short, it runs like this: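 KB-3-1 cells grown in RPMI 1640 with 10% newborn calf serum, glutamine, kanamycin, 5% CO2, 37 °C. 1.0 × 10^4 cells per well, then sample added in medium containing 2% DMSO; 72 h at 37 °C. MTT (2 mg/mL in PBS) added afterwards; growth inhibition from absorbance at 540 nm. Mitomycin C as positive control.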

Values after ≈ are worked out from the molar mass of the structure shown.

Consider `COC(=O)C1=CO[C@@H](O[C@@H]2O[C@H](CO)[C@@H](O)[C@H](O)[C@H]2O)[C@H]2[C@@H]1C=C[C@@]21C=C([C@H](O)c2ccc(O)c(OC)c2)C(=O)O1`, for which the inhibition at 72 h, 150 µM in data set [1] worked out at 13.1%. For the same compound, the IC50 in the data set on Plasmodium falciparum was 21900 nM.
`CO[C@@]12[C@H](COC(N)=O)C3=C(C(=O)C(C)=C(N)C3=O)N1C[C@@H]1N[C@@H]12` [MITOMYCIN] displayed an IC50 in data set [2] of 0.1 µg/mL (≈ 0.299 µM).
As for `COC(=O)C1=CO[C@@H](O[C@@H]2O[C@H](COC(C)=O)[C@@H](O)[C@H](O)[C@H]2O)[C@H]2[C@@H]1C=C[C@@]21C=C([C@H](O)c2ccc(O)c(OC)c2)C(=O)O1`, the inhibition at 72 h, 150 µM in data set [1] came out at 9.3%. The IC50 in the data set with Plasmodium falciparum worked out at 100 nM.
On the same counts, the results for `COC(=O)C1=CO[C@@H](O[C@@H]2O[C@H](CO)[C@@H](O)[C@H](O)[C@H]2O)[C@H]2[C@@H]1C=C[C@@]21C=C([C@H](O)c2ccc(O)cc2)C(=O)O1` are 13.4% and 800 nM.
On the same counts, the results for `COC(=O)C1=CO[C@@H](O[C@@H]2O[C@H](COC(C)=O)[C@@H](O)[C@H](O)[C@H]2O)[C@H]2[C@@H]1C=C[C@@]21C=C([C@H](O)c2ccc(O)cc2)C(=O)O1` are 4.3% and 4100 nM.
On to `C=C[C@H]1CN2CC[C@H]1C[C@H]2[C@H](O)c1ccnc2ccc(OC)cc12` [QUININE], for which, in the data set on Plasmodium falciparum, the IC50 came out at 0.04 µg/mL and the IC90 came out at 0.09 µg/mL (≈ 0.277 µM).
Consider `COC(=O)C1=CO[C@@H](O[C@@H]2O[C@H](CO)[C@@H](O)[C@H](O)[C@H]2O)[C@H]2[C@@H]1C=C[C@@]21C=C(C(=O)c2ccc(O)c(OC)c2)C(=O)O1` [DEHYDROMETHOXYGAERTNEROSIDE], for which the inhibition at 72 h, 150 µM in data set [1] was 6.1%. Moreover, the IC50 in the data set on Plasmodium falciparum stood at 40 nM.
